Measurements reported in ChEMBL document CHEMBL2157882, “Structure-activity relationship study of pyrimido[1,2-c][1,3]benzothiazin-6-imine derivatives for potent anti-HIV agents” (Bioorg Med Chem, 2012).

Key:
[1] = tested on: Human immunodeficiency virus 1; experiment: Antiviral activity against HIV 1 in HeLa-CD4/CCR5 cells assessed as inhibition of viral infectivity after 48 hrs by MAGI assay; type: functional, organism-based; conditions: Human immunodeficiency virus 1, MAGI-CCR5, 48 h
How it was run: (§1)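 HeLa-CD4/CCR5-LTR/β-gal target cells at 10⁴ cells/well, plated the day before infection; inoculated with virus at 60 MAGI U/well and cultured with graded compound concentrations in fresh medium. After 48 h, X-Gal-stained blue cells were counted per well. EC50 (50% block of infection) was interpolated from the two concentrations bracketing 50% inhibition; three independent experiments.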

[2] = tested on: Human immunodeficiency virus 1; experiment: Ratio of PD 404182 EC50 to compound EC50 for HIV 1 NL4-3 in HeLa-CD4/CCR5 cells assessed as inhibition of viral infectivity after 48 hrs by MAGI assay; type: functional
[3] = tested on: Human immunodeficiency virus 2; experiment: Antiviral activity against HIV 2 ROD in HeLa-CD4/CCR5 cells assessed as inhibition of viral infectivity after 48 hrs by MAGI assay; type: functional, organism-based; conditions: Human immunodeficiency virus 2, ISOLATE ROD, MAGI-CCR5, 48 h; how it was run: as §1
[4] = tested on: Human immunodeficiency virus 2; experiment: Ratio of PD 404182 EC50 to compound EC50 for HIV 2 ROD in HeLa-CD4/CCR5 cells assessed as inhibition of viral infectivity after 48 hrs by MAGI assay; type: functional, ISOLATE ROD
[5] = tested on: Human immunodeficiency virus 1; experiment: Antiviral activity against HIV 1 BaL in HeLa-CD4/CCR5 cells assessed as inhibition of viral infectivity after 48 hrs by MAGI assay; type: functional, organism-based; conditions: Human immunodeficiency virus 1, BaL, MAGI-CCR5, 48 h; how it was run: as §1
[6] = tested on: Human immunodeficiency virus 2; experiment: Ratio of PD 404182 EC50 to compound EC50 for HIV 2 EHO in HeLa-CD4/CCR5 cells assessed as inhibition of viral infectivity after 48 hrs by MAGI assay; type: functional
[7] = tested on: Human immunodeficiency virus 1; experiment: Antiviral activity against HIV 1 NL4-3 in HeLa-CD4/CCR5 cells assessed as inhibition of viral infectivity after 48 hrs by MAGI assay; type: functional, organism-based; conditions: Human immunodeficiency virus 1, NL4-3, MAGI-CCR5, 48 h; how it was run: as §1
[8] = tested on: Human immunodeficiency virus 1; experiment: Ratio of PD 404182 EC50 to compound EC50 for HIV 1 BaL in HeLa-CD4/CCR5 cells assessed as inhibition of viral infectivity after 48 hrs by MAGI assay; type: functional
[9] = tested on: Human immunodeficiency virus 2; experiment: Antiviral activity against HIV 2 EHO in HeLa-CD4/CCR5 cells assessed as inhibition of viral infectivity after 48 hrs by MAGI assay; type: functional, organism-based; conditions: Human immunodeficiency virus 2, EHO, MAGI-CCR5, 48 h; how it was run: as §1
HeLa = experiment: Cytotoxicity against human HeLa cells expressing CD4/CCR5 at 10 uM; type: cell-based
[10] = Cytotoxicity against human HeLa cells expressing CD4/CCR5; type: cell-based
[11] = Therapeutic index, ratio of CC50 for HeLa-CD4/CCR5 cells to EC50 for HIV 1 in HeLa-CD4/CCR5 cells assessed as inhibition of viral infectivity; type: cell-based; conditions: human, read-out: Ratio CC50/EC50

Row | SMILES | EC50 [1] [nM] | further results
1 | N=C1Sc2cc(Br)ccc2C2=NCC3(CCN(C(N)=O)CC3)CN12 | > 10000 | –
2 | N=C1Sc2cc(Br)ccc2C2=NCC3(CCCCC3)CN12 | 250 | –
3 | N=C1Sc2cc(Br)ccc2C2=NCC3(CCOCC3)CN12 | 1730 | –
4 | COc1ccc(CN2CCC3(CC2)CN=C2c4ccc(Br)cc4SC(=N)N2C3)cc1 | 1450 | –
5 | COC(=O)N1CCC2(CC1)CN=C1c3ccc(Br)cc3SC(=N)N1C2 | 440 | –
6 | CC(=O)N1CCC2(CC1)CN=C1c3ccc(Br)cc3SC(=N)N1C2 | 2740 | –
7 | CS(=O)(=O)N1CCC2(CC1)CN=C1c3ccc(Br)cc3SC(=N)N1C2 | 1810 | –
8 | COc1cc(-c2ccc3c(c2)SC(=N)N2CCCN=C32)cc(OC)c1OC | 250 | –
9 | COc1ccc(-c2ccc3c(c2)SC(=N)N2CCCN=C32)cc1Cl | 320 | –
10 | COc1ccc(Cl)cc1-c1ccc2c(c1)SC(=N)N1CCCN=C21 | 480 | –
11 | N=C1Sc2cc(-c3ccc4c(c3)OCO4)ccc2C2=NCCCN12 | 150 | Ratio EC50 [2]: 2; EC50 [3]: 100 nM; Ratio EC50 [4]: 3; EC50 [5]: 130 nM; Ratio EC50 [6]: 2; EC50 [7]: 230 nM; Ratio EC50 [8]: 3; EC50 [9]: 140 nM
12 | N=C1Sc2cc(-c3ccc4c(c3)OCCO4)ccc2C2=NCCCN12 | 260 | –
13 | N=C1Sc2cc(-c3ccc4ncccc4c3)ccc2C2=NCCCN12 | 250 | –
14 | N=C1Sc2cc(-c3ccc4c(C(=O)C(F)(F)F)c[nH]c4c3)ccc2C2=NCCCN12 | > 1000 | Activity (HeLa): Toxic
15 | N=C1Sc2cc(-c3ccc4[nH]cc(C(=O)C(F)(F)F)c4c3)ccc2C2=NCCCN12 | > 1000 | Activity (HeLa): Toxic
16 | CSc1ccc(-c2ccc3c(c2)SC(=N)N2CCCN=C32)cc1 | 200 | –
17 | N=C1Sc2cc(-c3ccc(OC(F)(F)F)cc3)ccc2C2=NCCCN12 | 380 | –
18 | COC(=O)c1cccc(-c2ccc3c(c2)SC(=N)N2CCCN=C32)c1 | 390 | –
19 | CC(=O)Nc1cccc(-c2ccc3c(c2)SC(=N)N2CCCN=C32)c1 | > 10000 | –
20 | CS(=O)(=O)Nc1cccc(-c2ccc3c(c2)SC(=N)N2CCCN=C32)c1 | > 10000 | –
21 | CC(C)Oc1cccc(-c2ccc3c(c2)SC(=N)N2CCCN=C32)c1 | 320 | –
22 | N=C1Sc2cc(-c3cccc(-c4ccccc4)c3)ccc2C2=NCCCN12 | 1350 | –
23 | COc1ccc(-c2ccc3c(c2)SC(=N)N2CCCN=C32)cc1OC | 270 | –
24 | COC(=O)c1ccc(-c2ccc3c(c2)SC(=N)N2CCCN=C32)cc1 | 810 | –
25 | N#Cc1ccc(-c2ccc3c(c2)SC(=N)N2CCCN=C32)cc1 | 440 | –
26 | N=C1Sc2cc(-c3ccc([N+](=O)[O-])cc3)ccc2C2=NCCCN12 | 460 | –
27 | N=C1Sc2cc(-c3ccc(C(F)(F)F)cc3)ccc2C2=NCCCN12 | 550 | –
28 | N=C1Sc2cc(-c3ccc(C(N)=O)cc3)ccc2C2=NCCCN12 | 8710 | –

Further lines, with some results ahead:

Row | EC50 [1] [nM] | SMILES | further results
29 | 240 | CC1(C)CN=C2c3ccccc3SC(=N)N2C1 | –
30 | 250 | N=C1Sc2cc(Br)ccc2C2=NCCCN12 | –
31 | 200 | N=C1Sc2cc(-c3cc4ccccc4o3)ccc2C2=NCCCN12 | –
32 | 220 | N=C1Sc2cc(-c3ccsc3)ccc2C2=NCCCN12 | –
33 | 260 | N=C1Sc2cc(-c3cc4ccccc4s3)ccc2C2=NCCCN12 | –
34 | 420 | N=C1Sc2cc(-n3cccn3)ccc2C2=NCCCN12 | –
35 | 5120 | N=C1Sc2cc(-n3ccnc3)ccc2C2=NCCCN12 | –
36 | 200 | N=C1Sc2cc(-c3ccc4ccccc4c3)ccc2C2=NCCCN12 | –
37 | 390 | N=C1Sc2cc(-c3cccc4ccccc34)ccc2C2=NCCCN12 | –
38 | 450 | N=C1Sc2cc(-c3cccnc3)ccc2C2=NCCCN12 | –
39 | 540 | N=C1Sc2cc(-c3ccncc3)ccc2C2=NCCCN12 | –
40 | 260 | N=C1Sc2cc(-c3ccco3)ccc2C2=NCCCN12 | –
41 | 1170 | N#Cc1cccc(-c2ccc3c(c2)SC(=N)N2CCCN=C32)c1 | –
42 | 1260 | N=C1Sc2cc(-c3cccc([N+](=O)[O-])c3)ccc2C2=NCCCN12 | –
43 | 2620 | N=C1Sc2cc(-c3cccc(O)c3)ccc2C2=NCCCN12 | –
44 | 150 | COc1cccc(-c2ccc3c(c2)SC(=N)N2CCCN=C32)c1 | –
45 | 410 | COc1ccccc1-c1ccc2c(c1)SC(=N)N1CCCN=C21 | –
46 | 320 | N=C1Sc2cc(-c3ccccc3-c3ccccc3)ccc2C2=NCCCN12 | –
47 | 240 | N=C1Sc2cc(-c3ccccc3)ccc2C2=NCCCN12 | –
48 | 240 | COc1ccc(-c2ccc3c(c2)SC(=N)N2CCCN=C32)cc1 | –
49 | 440 | N=C1Sc2ccccc2C2=NCCCN12 | CC50 [10]: > 100000 nM; EC50 [3]: 300 nM; EC50 [5]: 370 nM; EC50 [7]: 380 nM; EC50 [9]: 310 nM; selectivity ratio [11]: > 200
50 | 1190 | CC(O)c1cccc(-c2ccc3c(c2)SC(=N)N2CCCN=C32)c1 (racemic) | –
